Reference: ChEMBL document CHEMBL3085690, “Naturally occurring antimicrobial peptide OH-CATH30 selectively regulates the innate immune response to protect against sepsis” (J Med Chem, 2013)
Activity calls are given as the source filed them. The calls are words filed in the database; no cut-off is given here. Peptide text beside a SMILES is read from it.

Key:
Mus musculus [1] = experiment: Stimulation of innate immune response in Kunming mouse assessed as increase of CXCL2 level in peritoneal lavage at 10 mg/kg, ip after 5 hrs; format: functional, organism-based; set-up: dose 10 mg/kg
How it was run: (§1)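 Female Kunming mice (18−22 g) received a single ip injection of peptide at 10 mg/kg in sterile saline. Peritoneal lavage was collected in 2 mL of cold sterile saline 5 h later, and cytokines and chemokines were measured by ELISA. Data are mean ± SD from four mice, compared by unpaired t test.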

Mus musculus [2] = experiment: Stimulation of innate immune response in Kunming mouse infected with Escherichia coli ATCC 25922 assessed as reduction of bacterial burden in peritoneal lavage by measuring survival rate at 10 mg/kg, ip administered 5 hrs before bacterial infection measured up to 7 days; format: functional, organism-based; set-up: dose 10 mg/kg
How it was run: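 Peptide at 10 mg/kg ip was given 5 h before ip challenge with E. coli 25922 (2.5 × 10^8 CFU), P. aeruginosa 27853 (8 × 10^7 CFU) or S. aureus 25923 (2 × 10^8 CFU) per mouse. Viable bacteria were counted in peritoneal lavage collected in 2 mL of cold saline (n = 7, 6 and 8 respectively; unpaired t test). Survival was recorded for up to 7 days.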

Mus musculus [3] = experiment: Stimulation of innate immune response in Kunming mouse assessed as protection against Escherichia coli ATCC 25922-induced mortality by measuring survival rate at 10 mg/kg, ip administered 3 hrs after bacterial infection measured up to 7 days; format: functional, organism-based; set-up: dose 10 mg/kg
How it was run: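 Female Kunming mice were challenged ip with E. coli 25922 at 2.5 × 10^8 CFU/mouse (n = 10). Peptide at 10 mg/kg in sterile saline was given ip at −24 h or +3 h relative to inoculation. Mice were monitored every 6 h and mortality was recorded for up to 7 days, with humane end points. Survival curves were compared by log-rank test.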

Mus musculus [4] = experiment: Stimulation of innate immune response in ip dosed Kunming mouse assessed as protection against Escherichia coli ATCC 25922-induced mortality by measuring survival rate measured up to 7 days; format: functional, organism-based
How it was run: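 Kunming mice were challenged ip with E. coli 25922 at 2.5 × 10^8 CFU/mouse (n = 10). A single ip dose of peptide, from 1 to 10 mg/kg in sterile saline, was given 5 h before infection. Survival was followed for up to 7 days and compared by log-rank test.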

[5] = Induction of IL-10 mRNA up-regulation in mouse BMDM at 20 ug/ml after 3 hrs by qRT-PCR analysis relative to control; format: functional
How it was run: (§2)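 Murine BMDMs stimulated with peptide, then target mRNA quantified by qRT-PCR. Expression normalized to GAPDH, with untreated cells set to 1.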

RAW264.7 [6] = experiment: Induction of phagocytic activity in mouse RAW264.7 cells using fluorescently labeled Escherichia coli up to 2 hrs by fluorescent assay; format: functional, cell-based
BMDM [7] = experiment: Increase of IL-1beta protein level in mouse BMDM at 20 ug/ml after 18 hrs by ELISA; format: functional
How it was run: (§3)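 Bone marrow-derived macrophages (RPMI 1640, 10% FCS, 20% L929-conditioned medium) stimulated with peptide for 18 h. Cytokines and chemokines in culture supernatant quantified by sandwich ELISA. Mean ± SD from three independent experiments, unpaired t test.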

BMDM [8] = experiment: Increase of IL-1Ra protein level in mouse BMDM at 20 ug/ml after 18 hrs by ELISA; format: functional; how it was run: as §3
BMDM [9] = experiment: Increase of CXCL1 protein level in mouse BMDM at 20 ug/ml after 18 hrs by ELISA; format: functional; how it was run: as §3
BMDM [10] = experiment: Increase of CXCL2 production in mouse BMDM after 6 hrs by ELISA in presence of WRW4; format: functional
Mus musculus [11] = experiment: Stimulation of innate immune response in neutropenic Kunming mouse infected with Pseudomonas aeruginosa ATCC 27853 assessed as increase of number of neutrophils and inflammatory monocytes in peritoneal lavage at 10 mg/kg, ip up to 24 hrs; format: functional, organism-based; set-up: dose 10 mg/kg
How it was run: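 Mice were made neutropenic with ip cyclophosphamide, 150 mg/kg on day 0 and 100 mg/kg on day 3. They were then injected ip with peptide at 10 mg/kg. Peritoneal cells were collected up to 24 h afterwards and typed by flow cytometry after GR1/F4/80 staining.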

[12] = Increase of CXCL2 production in mouse BMDM after 6 hrs by ELISA in presence of p38 MAPK inhibitor SB-202190; format: functional
Mus musculus [13] = experiment: Stimulation of innate immune response in clodronate liposomes treated Kunming mouse monocytes depletion model assessed as increase of CXCL2 production in peritoneal lavage at 10 mg/kg, ip; format: functional, organism-based; set-up: dose 10 mg/kg
Mus musculus [14] = experiment: Stimulation of innate immune response in Kunming mouse assessed as increase of CXCL1 level in peritoneal lavage at 10 mg/kg, ip after 5 hrs; format: functional, organism-based; set-up: dose 10 mg/kg; how it was run: as §1
[15] = Increase of IL-1Ra protein level in mouse BMDM at 10 ug/ml after 18 hrs by ELISA; format: functional; how it was run: as §3
BMDM [16] = experiment: Increase of CXCL2 production in mouse BMDM after 6 hrs by ELISA in presence of TLR4/MD2 Ab; format: functional
RAW264.7 [17] = experiment: Inhibition of LPS-induced TNFalpha production in mouse RAW264.7 cells 2 to 50 ug/ml after 6 hrs by ELISA; format: functional, cell-based
Mus musculus [18] = experiment: Stimulation of innate immune response in Kunming mouse infected with Pseudomonas aeruginosa ATCC 27853 assessed as effect on IL-6 production in peritoneal lavage at 10 mg/kg, ip after 5 hrs by ELISA; format: functional, organism-based; set-up: dose 10 mg/kg
[19] = Induction of IL-17alpha mRNA up-regulation in mouse BMDM at 20 ug/ml after 3 hrs by qRT-PCR analysis relative to control; format: functional; how it was run: as §2
BMDM [20] = experiment: Induction of CCL4 mRNA up-regulation in mouse BMDM at 20 ug/ml after 3 hrs by qRT-PCR analysis; format: functional; how it was run: as §2
BMDM [21] = experiment: Increase of TNFalpha protein level in mouse BMDM at 20 ug/ml after 18 hrs by ELISA; format: functional; how it was run: as §3
BMDM [22] = experiment: Increase of CCL2 protein level in mouse BMDM at 20 ug/ml after 18 hrs by ELISA; format: functional; how it was run: as §3
BMDM [23] = experiment: Induction of CXCL3 mRNA up-regulation in mouse BMDM at 20 ug/ml after 3 hrs by qRT-PCR analysis; format: functional; how it was run: as §2
Mus musculus [24] = experiment: Stimulation of innate immune response in Kunming mouse assessed as increase of IL-1beta level in peritoneal lavage at 10 mg/kg, ip after 5 hrs; format: functional, organism-based; set-up: dose 10 mg/kg; how it was run: as §1
[25] = biological target: Transcription factor p65 (Mus musculus) (UniProt Q04207); experiment: Activation of NFkappaB in mouse BMDM assessed as degradation of IkappaBalpha at 10 ug/ml after 15 to 30 mins by Western blotting
Sequence of Transcription factor p65 (Mus musculus) (Q04207 whole entry): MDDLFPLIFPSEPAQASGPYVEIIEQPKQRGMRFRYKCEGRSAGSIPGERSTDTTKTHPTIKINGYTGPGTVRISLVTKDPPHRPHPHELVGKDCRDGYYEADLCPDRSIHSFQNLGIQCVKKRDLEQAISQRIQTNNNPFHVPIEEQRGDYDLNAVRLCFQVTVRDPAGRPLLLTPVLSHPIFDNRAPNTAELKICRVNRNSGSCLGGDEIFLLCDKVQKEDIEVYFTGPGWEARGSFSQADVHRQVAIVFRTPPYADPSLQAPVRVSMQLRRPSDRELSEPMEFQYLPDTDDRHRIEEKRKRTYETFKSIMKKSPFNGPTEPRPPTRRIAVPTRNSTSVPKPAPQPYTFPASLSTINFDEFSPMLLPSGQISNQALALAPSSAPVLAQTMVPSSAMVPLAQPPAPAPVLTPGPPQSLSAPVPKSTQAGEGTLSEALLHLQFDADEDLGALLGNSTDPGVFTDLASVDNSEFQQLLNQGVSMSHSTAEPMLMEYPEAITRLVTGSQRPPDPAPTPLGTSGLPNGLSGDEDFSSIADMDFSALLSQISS
How it was run: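 BMDMs (bone marrow cells grown in RPMI 1640 with 10% FCS and 20% L929-conditioned medium) stimulated, then lysates run on 10% SDS-PAGE and transferred to PVDF. Membranes blocked with 5% BSA and probed with phospho-ERK1/2 and total ERK1/2 antibodies, or with anti-IκBα. HRP anti-rabbit secondary, chemiluminescent detection.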

[26] = Increase of CXCL2 production in mouse BMDM after 6 hrs by ELISA in presence of JNK inhibitor SP600125; format: functional
RAW264.7 [27] = experiment: Inhibition of PGN-induced TNFalpha production in mouse RAW264.7 cells 2 to 50 ug/ml after 6 hrs by ELISA; format: functional, cell-based

With `CC[C@H](C)[C@H](NC(=O)[C@@H](NC(=O)[C@H](CCCNC(=N)N)NC(=O)[C@@H]1CCCN1C(=O)[C@H](CCCCN)NC(=O)[C@H](CCCCN)NC(=O)[C@H](Cc1ccccc1)NC(=O)[C@H](Cc1ccccc1)NC(=O)[C@H](CCCCN)NC(=O)[C@H](CCCCN)NC(=O)[C@H](C)NC(=O)[C@H](CCCNC(=N)N)NC(=O)[C@H](CCCCN)NC(=O)[C@H](CCCCN)NC(=O)[C@@H](NC(=O)[C@H](CO)NC(=O)[C@H](CC(N)=O)NC(=O)[C@H](CCCCN)NC(=O)[C@H](CC(C)C)NC(=O)[C@H](CCCCN)NC(=O)[C@H](CCCCN)NC(=O)[C@H](Cc1ccccc1)NC(=O)[C@H](Cc1ccccc1)NC(=O)[C@@H](N)CCCCN)C(C)C)C(C)C)C(=O)NCC(=O)N[C@H](C(=O)N[C@@H](CO)C(=O)N[C@H](C(=O)N1CCC[C@H]1C(=O)N[C@@H](Cc1ccccc1)C(=O)O)[C@@H](C)CC)C(C)C` (H-KFFKKLKNSVKKRAKKFFKKPRVIGVSIPF-OH) the Activity (Mus musculus [1]) was “Active”, the Activity (Mus musculus [2]) was “Active” and the Activity (Mus musculus [3]) was “Active”. For the same compound, the Activity (Mus musculus [4]) was “Dose-dependent effect”, the “fold change (FC)” value [5] was 5 and the Activity (RAW264.7 [6]) was “inactive”. For the same compound, the Activity (BMDM [7]) was “inactive”, the Activity (BMDM [8]) was “Active” and the Activity (BMDM [9]) was “Active”. For the same compound, the Activity (BMDM [10]) was “Active”, the Activity (Mus musculus [11]) was “inactive” and the Activity [12] was 464.9 pg/mL. For the same compound, the Activity (Mus musculus [13]) was “inactive”, the Activity (Mus musculus [14]) was “Active” and the Activity [15] was 232 pg/mL. For the same compound, the Activity (BMDM [16]) was “inactive”, the inhibition (RAW264.7 [17]) was “Active” and the Activity (Mus musculus [18]) was “inactive”. The “fold change (FC)” value [19] was 51, the Activity (BMDM [20]) was “Active” and the Activity (BMDM [21]) was “inactive”. For the same compound, the Activity (BMDM [22]) was “Active”, the Activity (BMDM [23]) was “Active” and the Activity (Mus musculus [24]) was “inactive”. For the same compound, the Activity [25] was “inactive”, the Activity [26] was 952 pg/mL and the inhibition (RAW264.7 [27]) was “inactive”.
